The text below walks through data of ChEMBL document CHEMBL4177578, “Synthesis, pharmacological activities and molecular docking studies of pyrazolyltriazoles as anti-bacterial and anti-inflammatory agents” (Bioorg Med Chem, 2017).

Converted amounts (≈) assume the structure as drawn. The source made the active and inactive calls. The calls are words filed in the database; no cut-off is given here.

For assay [1], the system named is U-937. As to the kind of experiment: Anti-inflammatory activity in human U937 cells assessed as inhibition of LPS-induced TNFalpha production at 10 uM pre-incubated for 1 hr before LPS stimulation for 24 hrs by ELISA method. Type of assay: functional. In a few lines: (§1)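 Human U937 cells grown in RPMI1640 with 10% FBS at 37 °C, 5% CO2. Differentiated with PMA 30 ng/ml for 24 h. Test compounds added for 1 h, then LPS 1 µg/ml for 24 h. TNF-α and IL-6 in supernatant measured by ELISA. Three independent experiments.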
Background: An ELISA detects its analyte on a solid surface through an enzyme-linked reagent.

Another assay has as its system Salmonella typhi. Kind of assay: Antimicrobial activity against Salmonella typhi at 1 mg/ml incubated for 20 to 30 mins followed by incubation for 24 hrs at 37 degC by agar plate method. Format: functional, Salmonella enterica subsp. enterica serovar Typhi. Conditions: Salmonella enterica; read-out: DIZ. In a few lines:
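Agar well diffusion on nutrient agar. Plates swabbed with 60 µL inoculum, 8 mm wells loaded with 100 µL sample at 1.0 mg/mL, streptomycin standard and control in separate wells. Plates held 20–30 min at 4 °C for diffusion, then 24 h at 37 °C. Zone diameter read in mm; triplicate.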

Assay [2] in a line: Anti-inflammatory activity at 50 ug/ml using bovine serum albumin and egg albumin proteins incubated at 37 degC for 20 mins and then heated to 95 degC for 20 mins by UV-visible Spectrophotometry based protein denaturation method. Type of assay: functional. In a few lines: (§2)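 Albumin (bovine serum or egg) at 1% in 50 mM sodium phosphate buffer pH 6.4. Mixture is 0.1 ml test sample (1 mg/ml) plus 0.2 ml albumin, made to 5 ml with buffer. Held 37 °C for 20 min, then 95 °C for 20 min. Cooled to room temperature, turbidity read at 660 nm. % inhibition = (Abs control − Abs sample)/Abs control × 100. Triplicate, averaged.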

Assay [3] is described as follows: Anti-inflammatory activity at 100 ug/ml using bovine serum albumin and egg albumin proteins incubated at 37 degC for 20 mins and then heated to 95 degC for 20 mins by UV-visible Spectrophotometry based protein denaturation method. Type of assay: functional. Summed up:
as §2

A short description of assay [4]: Anti-inflammatory activity using bovine serum albumin and egg albumin proteins incubated at 37 degC for 20 mins and then heated to 95 degC for 20 mins by UV-visible Spectrophotometry based protein denaturation method. Type of assay: functional. Summed up:
as §2

The subject of assay [5] is U-937. Kind of assay: Anti-inflammatory activity in human U937 cells assessed as inhibition of LPS-induced TNFalpha production pre-incubated for 1 hr before LPS stimulation for 24 hrs by ELISA method. Format: functional, cell-based. Summed up:
as §1

Assay [6] has as its system U-937. Kind of assay: Anti-inflammatory activity in human U937 cells assessed as inhibition of LPS-induced IL6 production at 10 uM pre-incubated for 1 hr before LPS stimulation for 24 hrs by ELISA method. Format: functional. Summed up: as §1
Assay [7] concerns U-937. Kind of assay: Anti-inflammatory activity in human U937 cells assessed as inhibition of LPS-induced IL6 production pre-incubated for 1 hr before LPS stimulation for 24 hrs by ELISA method. Format: functional, cell-based. Summed up: as §1
In assay [8] the test system is Mus musculus. Kind of assay: Anti-inflammatory activity in Balb/c mouse assessed as reduction in LPS-induced serum TNFalpha production at 100 mg/kg, ig dosed for 3 consecutive days before LPS challenge and measured 6 hrs post LPS injection by ELISA method. Format: functional, organism-based. In a few lines: (§3)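 Male Balb/c mice (20–25 g), 8 per group. Test compound at 100 mg/kg suspended in 2% gum acacia (10 ml/kg), given orally (intragastric) for 3 consecutive days. On day 3, LPS (10 mg/kg) given ip 1 h after the oral dose. Serum taken from retro-orbital blood 6 h after LPS; TNF-α and IL-6 measured by ELISA. Mean ± S.E.M.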

The test system of assay [9] is Mus musculus. As to the kind of experiment: Anti-inflammatory activity in Balb/c mouse assessed as reduction in LPS-induced serum IL6 production at 100 mg/kg, ig dosed for 3 consecutive days before LPS challenge and measured 6 hrs post LPS injection by ELISA method. Type of assay: functional, organism-based. Summed up: as §3

What is called inhibition is the percentage by which the read-out fell short of the control. The IC50 is the midpoint of a concentration-inhibition curve. As to `Cc1ccc(-n2cc(Cn3cc(CO)nn3)c(-c3ccccc3)n2)cc1C`, the inhibition at 10 µM in the assay with U-937 [1] was determined as 41.7%; in the assay on U-937 [6], 87%. Further, in the assay with Salmonella typhi, the zone of inhibition at 1000 µg/mL came to 15.5 mm. Also, the inhibition in assay [2] came out at 46.5%; in [3], 77.6%. Further, the IC50 came out at 64.44 µg/mL (≈ 179 µM) in assay [4], 17.4 µM in the assay on U-937 [5] and 7.72 µM with U-937 [7]. The inhibition entry with Mus musculus [8] is “Active”. Also, the inhibition entry with Mus musculus [9] was “inactive”.
